Active and inactive are the calls of the source. The calls are words filed in the database; no cut-off is given here.
What was measured:
Homo sapiens = organism: Homo sapiens; assay: Binding affinity to human sodium channel up to 10 uM
[1] = target: T1, Gastric inhibitory polypeptide receptor (Homo sapiens, UniProt P48546); assay: Antagonist activity at human GIPR expressed in CHO cells assessed as inhibition of glucagon-induced cAMP accumulation; type: functional, cell-based
T1 sequence (P48546 whole entry): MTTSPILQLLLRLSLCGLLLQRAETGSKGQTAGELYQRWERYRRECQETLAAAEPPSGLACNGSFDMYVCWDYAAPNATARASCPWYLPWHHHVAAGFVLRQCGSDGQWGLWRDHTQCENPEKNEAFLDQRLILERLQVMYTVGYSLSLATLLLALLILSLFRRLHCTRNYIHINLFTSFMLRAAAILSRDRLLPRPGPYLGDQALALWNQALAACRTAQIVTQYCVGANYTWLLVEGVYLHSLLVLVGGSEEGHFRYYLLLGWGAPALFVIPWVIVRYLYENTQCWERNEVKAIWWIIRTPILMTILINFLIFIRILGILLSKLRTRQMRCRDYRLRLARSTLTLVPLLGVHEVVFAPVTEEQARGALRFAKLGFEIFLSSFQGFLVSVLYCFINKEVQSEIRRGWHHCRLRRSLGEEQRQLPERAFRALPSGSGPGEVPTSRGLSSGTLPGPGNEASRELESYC

[2] = Plasma clearance in dog at 0.5 mg/kg, iv and 2 mg/kg, po; type: ADME, organism-based, Canis lupus familiaris
Mus musculus [3] = assay: In vivo occupancy of human GCGR transfected in mouse at 10 mg/kg after 1 hr; type: functional
Procedure, shortened: (§1)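 In vivo receptor occupancy measured in hGCGR transgenic mice after oral dosing, at 1 h post-dose (30 and 10 mpk) and in a separate experiment at 1, 3 and 8 h after 10 mpk.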

[4] = Volume of distribution at steady state in rat at 1 mg/kg, iv and 2 mg/kg, po; type: ADME, organism-based; conditions: in vivo, read-out: Vdss
Cytochrome P450 3A4 = Cytochrome P450 3A4 (Homo sapiens, UniProt P08684); assay: Inhibition of CYP3A4; type: ADME
Chain of Cytochrome P450 3A4 (P08684 whole entry): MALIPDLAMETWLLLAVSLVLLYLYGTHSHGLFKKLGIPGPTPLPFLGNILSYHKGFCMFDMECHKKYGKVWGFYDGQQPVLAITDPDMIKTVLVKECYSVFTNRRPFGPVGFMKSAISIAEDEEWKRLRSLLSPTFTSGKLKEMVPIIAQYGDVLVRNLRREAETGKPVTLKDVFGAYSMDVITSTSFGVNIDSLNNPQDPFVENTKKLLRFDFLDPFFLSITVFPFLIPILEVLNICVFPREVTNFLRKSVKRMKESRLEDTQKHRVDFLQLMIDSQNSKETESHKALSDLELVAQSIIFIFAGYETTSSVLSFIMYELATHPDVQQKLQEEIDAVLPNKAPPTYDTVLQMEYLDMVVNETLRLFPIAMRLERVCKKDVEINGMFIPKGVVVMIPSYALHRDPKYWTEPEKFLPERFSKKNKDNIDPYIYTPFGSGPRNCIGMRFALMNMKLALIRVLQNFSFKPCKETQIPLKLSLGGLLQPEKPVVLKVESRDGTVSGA

[5] = Half life in dog at 0.5 mg/kg, iv and 2 mg/kg, po; type: ADME, organism-based, Canis lupus familiaris; conditions: in vivo
[6] = Plasma concentration in rhesus monkey at 0.3 mg/kg, po after 4 hrs; type: ADME, organism-based, Macaca mulatta; parameters: dose 0.3 mg/kg, route oral
Procedure, shortened: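 Overnight-fasted rhesus monkeys received the oral dose 4 h before the glucagon challenge (15 µg/kg im, time zero). Plasma drug level was sampled at the time of the challenge (t = 0, n = 4). Plasma glucose was then followed every 10 min and expressed as the change from time zero.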

[7] = Cmax in rat at 2 mg/kg, po; type: ADME, organism-based; parameters: dose 2 mg/kg, route oral; conditions: in vivo
[8] = Bioavailability in rat at 1 mg/kg, iv and 2 mg/kg, po; type: ADME, organism-based; conditions: in vivo
[9] = Cmax in rhesus monkey at 2 mg/kg, po; type: ADME, organism-based, Macaca mulatta; parameters: dose 2 mg/kg, route oral; conditions: in vivo
[10] = Cmax in mouse at 2 mg/kg, po; type: ADME, organism-based; parameters: dose 2 mg/kg, route oral; conditions: in vivo
[11] = Bioavailability in rhesus monkey at 0.5 mg/kg, iv and 2 mg/kg, po; type: ADME, organism-based, Macaca mulatta; conditions: in vivo
[12] = Drug level in blood of transgenic mouse expressing human GCGR at 30 mg/kg, po after 120 mins; type: ADME, organism-based; parameters: dose 30 mg/kg, route oral; conditions: read-out: Drug uptake
Procedure, shortened: (§2)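 Blood drug concentration sampled in hGCGR transgenic mice during the oral glucagon-challenge pharmacodynamic assay at 45 and 120 min post dose, 10 and 30 mpk groups, n = 3 per group.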

Mus musculus [13] = assay: In vivo occupancy of human GCGR transfected in mouse at 10 mg/kg after 8 hrs; type: functional; procedure, shortened: as §1
Glucagon receptor [14] = target: Glucagon receptor (Mus musculus, UniProt Q61606); assay: Antagonist activity at mouse GCGR assessed as inhibition of glucagon-induced cAMP accumulation; type: functional
Chain of Glucagon receptor (Mus musculus, UniProt Q61606) (Q61606 whole entry): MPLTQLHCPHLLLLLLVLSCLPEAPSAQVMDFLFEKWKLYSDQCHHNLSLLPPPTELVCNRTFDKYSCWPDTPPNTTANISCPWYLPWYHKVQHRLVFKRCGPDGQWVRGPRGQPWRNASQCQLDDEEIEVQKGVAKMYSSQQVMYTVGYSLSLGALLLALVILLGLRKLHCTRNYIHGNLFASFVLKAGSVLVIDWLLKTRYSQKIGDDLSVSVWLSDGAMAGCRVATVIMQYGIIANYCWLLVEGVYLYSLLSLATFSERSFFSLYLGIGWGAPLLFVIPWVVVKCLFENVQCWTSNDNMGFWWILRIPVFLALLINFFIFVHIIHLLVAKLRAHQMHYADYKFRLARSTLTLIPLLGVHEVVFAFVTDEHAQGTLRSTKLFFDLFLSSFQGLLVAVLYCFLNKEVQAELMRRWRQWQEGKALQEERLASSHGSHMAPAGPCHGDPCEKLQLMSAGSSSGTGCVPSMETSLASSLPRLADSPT

[15] = Drug level in blood of transgenic mouse expressing human GCGR at 10 mg/kg, po after 45 mins; type: ADME, organism-based; parameters: dose 10 mg/kg, route oral; conditions: read-out: Drug uptake; procedure, shortened: as §2
[16] = Drug level in blood of transgenic mouse expressing human GCGR at 30 mg/kg, po after 45 mins; type: ADME, organism-based; parameters: dose 30 mg/kg, route oral; conditions: read-out: Drug uptake; procedure, shortened: as §2
Glucagon receptor [17] = target: Glucagon receptor (Homo sapiens, UniProt P47871); assay: Antagonist activity at human GCGR expressed in CHO cells assessed as inhibition of glucagon-induced cAMP accumulation; type: functional, cell-based
Chain of Glucagon receptor (Homo sapiens, UniProt P47871) (P47871 whole entry): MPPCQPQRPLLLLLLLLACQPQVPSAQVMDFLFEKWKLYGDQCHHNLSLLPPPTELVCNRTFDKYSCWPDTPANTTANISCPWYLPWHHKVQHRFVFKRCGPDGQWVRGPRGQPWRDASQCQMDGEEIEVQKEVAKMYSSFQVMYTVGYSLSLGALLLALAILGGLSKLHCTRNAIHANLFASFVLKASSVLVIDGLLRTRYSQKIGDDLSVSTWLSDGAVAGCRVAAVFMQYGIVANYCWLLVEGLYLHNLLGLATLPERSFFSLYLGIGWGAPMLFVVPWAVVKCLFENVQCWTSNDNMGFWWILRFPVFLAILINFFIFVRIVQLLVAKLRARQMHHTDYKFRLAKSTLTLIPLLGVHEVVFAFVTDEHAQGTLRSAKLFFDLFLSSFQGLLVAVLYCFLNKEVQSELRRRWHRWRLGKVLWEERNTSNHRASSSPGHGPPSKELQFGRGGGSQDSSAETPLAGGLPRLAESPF
Procedure, shortened: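 Inhibition of glucagon-induced cAMP accumulation in CHO cells transfected with human GCGR; IC50 derived, n given where replicated.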

[18] = Bioavailability in mouse at 1 mg/kg, iv and 2 mg/kg, po; type: ADME, organism-based; conditions: in vivo
Glucagon receptor [19] = target: Glucagon receptor (Rattus norvegicus, UniProt P30082); assay: Antagonist activity at rat GCGR assessed as inhibition of glucagon-induced cAMP accumulation; type: functional
Chain of Glucagon receptor (Rattus norvegicus, UniProt P30082) (P30082 whole entry): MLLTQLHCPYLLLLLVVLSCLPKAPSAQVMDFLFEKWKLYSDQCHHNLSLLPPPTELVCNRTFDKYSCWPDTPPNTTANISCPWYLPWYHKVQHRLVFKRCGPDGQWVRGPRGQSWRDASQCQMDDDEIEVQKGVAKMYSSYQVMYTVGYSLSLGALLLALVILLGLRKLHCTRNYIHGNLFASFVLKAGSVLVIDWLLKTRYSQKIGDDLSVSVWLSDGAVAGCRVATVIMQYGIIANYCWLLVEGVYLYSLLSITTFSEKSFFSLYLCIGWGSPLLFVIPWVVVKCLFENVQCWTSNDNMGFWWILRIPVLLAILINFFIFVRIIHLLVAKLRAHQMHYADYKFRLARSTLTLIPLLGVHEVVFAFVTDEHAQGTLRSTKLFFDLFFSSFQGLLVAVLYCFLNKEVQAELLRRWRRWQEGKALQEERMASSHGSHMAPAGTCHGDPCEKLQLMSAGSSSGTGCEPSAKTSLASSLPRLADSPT

[20] = Half life in mouse at 1 mg/kg, iv and 2 mg/kg, po; type: ADME, organism-based; conditions: in vivo
Mus musculus [21] = assay: Antidiabetic activity in transgenic mouse expressing human GCGR assessed as inhibition of glucagon-induced blood glucose excursion at 30 mg/kg, po administered 3 hrs before glucagon challenge measured after 48 mins; type: functional, organism-based; parameters: dose 30 mg/kg
Procedure, shortened: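 hGCGR transgenic mice (only functional receptor is human GCGR), 9 per group, given compound orally, then glucagon 15 µg/kg IP 60 min later (one arm dosed 30 mpk three hours before challenge); blood glucose monitored at 12, 24, 36 and 48 min after glucagon.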

[22] = target: T2, Nuclear receptor subfamily 1 group I member 2 (Homo sapiens, UniProt O75469); assay: Activity at human PXR
T2 sequence (O75469 whole entry): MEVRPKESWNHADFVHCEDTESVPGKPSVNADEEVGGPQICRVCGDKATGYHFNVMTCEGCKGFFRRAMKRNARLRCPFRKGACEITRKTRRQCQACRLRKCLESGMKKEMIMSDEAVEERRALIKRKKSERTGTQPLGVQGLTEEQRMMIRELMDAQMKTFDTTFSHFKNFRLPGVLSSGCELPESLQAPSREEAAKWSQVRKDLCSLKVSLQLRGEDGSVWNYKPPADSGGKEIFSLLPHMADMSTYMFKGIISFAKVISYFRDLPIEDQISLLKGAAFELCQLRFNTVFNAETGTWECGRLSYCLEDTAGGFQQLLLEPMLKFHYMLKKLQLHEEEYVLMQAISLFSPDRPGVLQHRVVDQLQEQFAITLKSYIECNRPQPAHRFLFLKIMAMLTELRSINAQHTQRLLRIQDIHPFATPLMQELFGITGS

[23] = Half life in rhesus monkey at 0.5 mg/kg, iv and 2 mg/kg, po; type: ADME, organism-based, Macaca mulatta; conditions: in vivo
Mus musculus [24] = assay: In vivo occupancy of human GCGR transfected in mouse at 10 mg/kg after 3 hrs; type: functional; procedure, shortened: as §1

SMILES: O=C(O)CCNC(=O)c1ccc(Cn2nc(-c3cc(Cl)cc(Cl)c3)cc2-c2ccc(OC(F)(F)F)cc2)cc1
- Activity (Homo sapiens): inactive
- IC50 [1]: 7.5 µM
- clearance [2]: 0.49 mL/min/kg
- Activity (Mus musculus [3]): 64%
- Vd [4]: 0.75 L/kg
- IC50 (Cytochrome P450 3A4): 39 µM
- half-life [5]: 3.6 h
- concentration at 4 h [6]: 0.13 µM
- Cmax [7]: 1.6 µM
- bioavailability [8]: 57%
- Cmax [9]: 4.2 µM
- Cmax [10]: 0.23 µM
- bioavailability [11]: 68%
- concentration at 2 h [12]: 14.2 µM
- Activity (Mus musculus [13]): 51%
- IC50 (Glucagon receptor [14]): 2 µM
- concentration at 0.75 h [15]: 3.55 µM
- concentration at 0.75 h [16]: 10.3 µM
- IC50 (Glucagon receptor [17]): 0.11 µM
- bioavailability [18]: 15%
- IC50 (Glucagon receptor [19]): 2.6 µM
- half-life [20]: 2.3 h
- inhibition (Mus musculus [21]): Active
- EC50 [22]: > 25 µM
- half-life [23]: 10 h
- Activity (Mus musculus [24]): 60%
